Variants at the floor of the assay were thinned out.
B1: tRNA (parent)
chain: GUUCCGUUGGCGUAAUGGUAACGCGUCUCCCUCCUAAGGAGAAGACUGCGGGUUCGAGUCCCGUACGGAACG

Variants of: B1
Assay: yeast fitness relative to wild type (ratio to wild type); higher = fitter; tRNA-Arg(CCU), competitive growth, 37 C, YPD
Outline: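 Start and end populations of a pooled competition were compared by 100-nucleotide paired-end sequencing of gene amplicons. The Saccharomyces cerevisiae strains carried tRNA-Arg(CCU) gene variants at the native genomic locus, synthesised with a 3% per-site mutation rate at 69 sites, and competed in YPD at 37°C for 24 hours in six parallel replicates. Darwinian fitness relative to wild type was based on the change in genotype frequencies. Genotypes required ≥ 100 starting reads, and estimates < 0.5 were set to 0.5.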

| Variant | yeast fitness |
| --- | --- |
| U3A C27G U28G A36U A45U C49G | 0.662 |
| U3A C27U A37G G41C U64C A70C | ≤ 0.5 |
| U3A C27U C60A | ≤ 0.5 |
| U3A C29G G50A | ≤ 0.5 |
| U3A C30G A36G C46G | ≤ 0.5 |
| U3A C30G C31U | ≤ 0.5 |
| U3A C30G C33U C55U | ≤ 0.5 |
| U3A C30U | 0.822 |
| U3A C30U U54A | ≤ 0.5 |
| U3A C31A C55U | ≤ 0.5 |
| U3A C31G | 0.845 |
| U3A C31U A40C U64A | ≤ 0.5 |
| U3A C33G A43G G58A G67A A69U | ≤ 0.5 |
| U3A C33U A40C | ≤ 0.5 |
| U3A C33U G44A | ≤ 0.5 |
| U3A C34A A69G | ≤ 0.5 |
| U3A C34U A45G C49U U53A | ≤ 0.5 |
| U3A C46U | 1 |
| U3A C55U | 0.876 |
| U3A C61U | 0.924 |
| U3A C62A | 0.727 |
| U3A C62U G63C | ≤ 0.5 |
| U3A C66G | 0.669 |
| U3A G6A A14U C33G | ≤ 0.5 |

| Variant | yeast fitness |
| --- | --- |
| U3A G6A C31U A40C | ≤ 0.5 |
| U3A G6A U16A C24G A37U C49U G67A | ≤ 0.5 |
| U3A G6C | 0.662 |
| U3A G6C C55G | ≤ 0.5 |
| U3A G9C C27G C34A | ≤ 0.5 |
| U3A G9C C46G | 0.533 |
| U3A G10C A57G C66U | ≤ 0.5 |
| U3A G10C G17C A37C G50C | ≤ 0.5 |
| U3A G10C G39C G48A | ≤ 0.5 |
| U3A G12C A15C U19A C34U C49A G67A | ≤ 0.5 |
| U3A G12C A21C A36C C49U A70U | ≤ 0.5 |
| U3A G12C C24G | ≤ 0.5 |
| U3A G17A C22U | 0.559 |
| U3A G17A C22U A45G | ≤ 0.5 |
| U3A G17C C29U | ≤ 0.5 |
| U3A G18A C49G C55G C60A C62A G68A A69U | 0.623 |
| U3A G23A A70G | 0.561 |
| U3A G23A U32A | ≤ 0.5 |
| U3A G23C A45G | ≤ 0.5 |
| U3A G25A A37U C61A | ≤ 0.5 |
| U3A G25A G38A | 0.583 |
| U3A G25A U26G | 0.535 |
| U3A G38A | 0.787 |
| U3A G38C G41C A65G | 0.78 |

| Variant | yeast fitness |
| --- | --- |
| U3A G39A C49U | 0.559 |
| U3A G39C A45G G50A | ≤ 0.5 |
| U3A G41C C66A | 0.527 |
| U3A G41C G63C A65U | ≤ 0.5 |
| U3A G48A A57U | 0.591 |
| U3A G48C U54C C55A | ≤ 0.5 |
| U3A G50C G51C G56A | ≤ 0.5 |
| U3A G58A | 1.01 |
| U3A G67A | 0.684 |
| U3A U7A A43C G56A | ≤ 0.5 |
| U3A U7A U32C G41A | ≤ 0.5 |
| U3A U7C | 0.839 |
| U3A U7G A14U G25A G41C C46U U59C C61A | ≤ 0.5 |
| U3A U8C A36U U53G | ≤ 0.5 |
| U3A U13A C22U C24U | ≤ 0.5 |
| U3A U13C C49G | ≤ 0.5 |
| U3A U13C G25A | 0.67 |
| U3A U16A C22U A36C G38U G48C | ≤ 0.5 |
| U3A U16C C33G C62U | ≤ 0.5 |
| U3A U19A C24U | 0.74 |
| U3A U19A C61U A70U | 0.551 |
| U3A U19A C62U | 0.776 |
| U3A U19C | 0.875 |
| U3A U26A C66U | ≤ 0.5 |

| Variant | yeast fitness |
| --- | --- |
| U3A U26G | 0.781 |
| U3A U28C C29G | ≤ 0.5 |
| U3A U32A G39A C49G C55U | ≤ 0.5 |
| U3A U47G G67A A69U | ≤ 0.5 |
| U3A U54C | 0.777 |
| U3A U59A | 0.658 |
| U3A U59G | 0.81 |
| U3C A14C | 0.703 |
| U3C A14C G44C G50C U54C C55A | ≤ 0.5 |
| U3C A14G C30G A43C | ≤ 0.5 |
| U3C A14U A15C C31G A43U | ≤ 0.5 |
| U3C A14U A37U | ≤ 0.5 |
| U3C A14U A40G C61G | 0.567 |
| U3C A14U U28G | ≤ 0.5 |
| U3C A15C A65C | ≤ 0.5 |
| U3C A15C U47G U54A G58A | ≤ 0.5 |
| U3C A15G C60G C62U | ≤ 0.5 |
| U3C A15G G68C | 0.618 |
| U3C A20C A45C C49U | ≤ 0.5 |
| U3C A20G A43G | 0.744 |
| U3C A20G C24U G52A A57U C62A | ≤ 0.5 |
| U3C A20G U47C | 0.686 |
| U3C A20U C30U A37G | 0.633 |
| U3C A21C | 0.831 |

| Variant | yeast fitness |
| --- | --- |
| U3C A21C A45C C49U | 0.532 |
| U3C A21U C34A G52A C61G G63A | ≤ 0.5 |
| U3C A21U G38C | 0.668 |
| U3C A36C | 0.566 |
| U3C A36G C61U | 0.623 |
| U3C A36G G39C C55U C66U | ≤ 0.5 |
| U3C A36U A69U | ≤ 0.5 |
| U3C A37U G51A C62U | ≤ 0.5 |
| U3C A40G G58C A70U | ≤ 0.5 |
| U3C A40U | 0.976 |
| U3C A40U A45U G52A | ≤ 0.5 |
| U3C A40U C49A C62A | ≤ 0.5 |
| U3C A42C A69C | 0.978 |
| U3C A42U G63A | ≤ 0.5 |
| U3C A43C | 1.04 |
| U3C A43C A65U | 0.604 |
| U3C A45C C49U | 0.712 |
| U3C A45U C49G | 0.678 |
| U3C A45U G51C | 0.574 |
| U3C A45U U59C | 0.699 |
| U3C A57C | 0.504 |
| U3C A57C U64A | ≤ 0.5 |
| U3C A65G G68C | 0.561 |
| U3C A69U | 1.03 |

| Variant | yeast fitness |
| --- | --- |
| U3C C4A G23A C31G A40C | ≤ 0.5 |
| U3C C4A U16C G17A | ≤ 0.5 |
| U3C C4G C66G | ≤ 0.5 |
| U3C C4G G23C | ≤ 0.5 |
| U3C C4U A15G U26A U32A C62U G67C | 0.613 |
| U3C C4U C27U C30A G41C C49A C55G C61A | ≤ 0.5 |
| U3C C5A C66U | 0.605 |
| U3C C5G A20G G63C C66G | ≤ 0.5 |
| U3C C5G A40G | ≤ 0.5 |
| U3C C5G G9A C11G C66U | ≤ 0.5 |
| U3C C5G G17C C29U | ≤ 0.5 |
| U3C C5G G51C | ≤ 0.5 |
| U3C C5U | 0.836 |
| U3C C5U G39C | 0.57 |
| U3C C5U U7G C22U C27G G58A | ≤ 0.5 |
| U3C C5U U8C U13C C29U C46A A65U C66A | ≤ 0.5 |
| U3C C11A C24U A42G G63A | ≤ 0.5 |
| U3C C11A C31A C49G G58C | ≤ 0.5 |
| U3C C11A C31A G67U | ≤ 0.5 |
| U3C C11G A21U G56A | ≤ 0.5 |
| U3C C11G A42C C49U | ≤ 0.5 |
| U3C C11G C34G A36C G52A C60G | ≤ 0.5 |
| U3C C11G G63U | ≤ 0.5 |
| U3C C11U U19A A43U U59A G63A | ≤ 0.5 |

| Variant | yeast fitness |
| --- | --- |
| U3C C22A G67A | 0.667 |
| U3C C22U C55G U64A | ≤ 0.5 |
| U3C C24A C66U | ≤ 0.5 |
| U3C C24G C31U C55A | ≤ 0.5 |
| U3C C24U | 1.01 |
| U3C C27A | 0.706 |
| U3C C27G A45C | ≤ 0.5 |
| U3C C27G C33A | 0.655 |
| U3C C27G U28A | ≤ 0.5 |
| U3C C27U C33U C61A | ≤ 0.5 |
| U3C C27U G50A | 0.648 |
| U3C C29G G44C C49G A57C | ≤ 0.5 |
| U3C C30U | 0.879 |
| U3C C31A | 0.845 |
| U3C C31A C49A | ≤ 0.5 |
| U3C C31A C49G A70C | ≤ 0.5 |
| U3C C31U A36U G39C | ≤ 0.5 |
| U3C C31U A42G U54A | ≤ 0.5 |
| U3C C31U A57G | 0.778 |
| U3C C31U A70U | 0.865 |
| U3C C31U G52A | 0.671 |
| U3C C34A G44C C46U G51A | ≤ 0.5 |
| U3C C34G A40C A43U | ≤ 0.5 |

— the RNAGym collection of RNA variant scans (doi:10.1126/science.aae0568)
